Screening results: PubChem BioAssay, The Scripps Research Institute Molecular Screening Center
Most compounds without a hit are left out; they make up all but 3% or so of the library.
M4 ag: CHRM4 agonism in calcium assay; P08173; CHO-K1 hM4/Gqi5, Fluo-8 calcium fluorescence; vehicle 0%, full acetylcholine response 100%; activation, % at 3 µM; 360,000 tested, 0.14% active; AID 624127;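 active = activation above the run mean over all test wells plus 3 SD, cut at about 32% in these data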;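 note: peak over basal fluorescence ratio per well then scaled between controls; 0% = DMSO wells and 100% = acetylcholine at EC100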
CHRM4 antagonist: blocks acetylcholine activation of human M4 receptor | inhibition, % at 3 µM | P08173 | AID 624125 | 360,000 tested, 0.73% active | CHO-hM4 cells, ACh EC80, Fluo-8 calcium fluorescence;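 active = inhibition above its plate's cutoff, the mean inhibition of sample wells plus 3 SD, cut at about 27% in these data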;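 note: 0% = acetylcholine EC80 with DMSO and 100% = DMSO without agonist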
M4 PAM: positive allosteric modulators of human muscarinic M4 receptor; AID 624126; P08173; activation, % at 3 µM; 360,000 tested, 0.4% active; CHO-K1 hM4/Gqi5, Fluo-8 calcium fluorescence, ACh EC20; 0% = ACh EC20, 100% = maximal ACh;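 active = activation above its plate's cutoff, the mean activation of sample wells plus 3 SD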
TAAR1 antag: human TAAR1 antagonism. CHO RD-HGA16 TAAR1, Fluo-8 calcium fluorescence, antagonist. 360,000 tested, 1.5% active. inhibition, % at 3 µM. AID 624466. Q96RJ0;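 active = inhibition above a per-plate cutoff, the mean inhibition of test compounds on that plate plus 3 SD, cut at about 49% in these data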;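 note: 0% = DMSO plus EC80 beta-PEA response and 100% = DMSO alone without agonist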
Target sequence (Q96RJ0 whole entry, looked up): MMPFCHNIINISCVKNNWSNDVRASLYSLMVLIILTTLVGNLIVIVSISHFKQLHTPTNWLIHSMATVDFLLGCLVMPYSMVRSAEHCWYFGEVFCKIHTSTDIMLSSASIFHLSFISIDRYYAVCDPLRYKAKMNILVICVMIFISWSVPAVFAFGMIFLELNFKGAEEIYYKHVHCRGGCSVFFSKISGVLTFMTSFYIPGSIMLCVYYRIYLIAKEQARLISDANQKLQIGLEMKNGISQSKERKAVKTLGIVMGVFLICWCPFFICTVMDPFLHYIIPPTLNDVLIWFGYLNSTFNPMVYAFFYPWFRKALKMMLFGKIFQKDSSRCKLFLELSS
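Test system: hTAAR1-expressing CHO RD-HGA16 cells, Gα16-coupled; Probe or stimulus: EC80 β-phenethylamine stimulus; Compound dosing: single nominal final test compound concentration of 3 µM; Timing: 140 s kinetic read after compound, 140 s after agonist; Signal: Fluo-8 calcium-sensitive fluorescence; Measure: % inhibition of agonist calcium response; Controls: DMSO and EC80 PEA controls.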
TAAR1 agonist: agonists of human TAAR1. CHO RD-HGA16 TAAR1, Fluo-8 calcium fluorescence; vehicle wells 0%, saturating PEA agonist 100%. activation, % at 3 µM. 360,000 tested, 0.99% active;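 active = activation above the mean activation of all test compounds in the run plus 3 SD, cut at about 38% in these data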
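System: CHO-derived RD-HGA16 cells with stable Gα16 and human TAAR1 / Times: 17-24 h plating, Fluo-8 75 min 37 °C, 30 min RT / Technique: calcium-sensitive Fluo-8 signal, excitation 470-495, emission 515-575 nm / Measure: % activation relative to PEA EC100 response / Benchmarks: DMSO and PEA EC100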
TAAR1 nonsel count: nonselective antagonism, TAAR1 counter-screen | shares compounds with TAAR1 antag | inhibition, % at 3 µM | 2,400 tested, 77% active | counterscreen cell line, calcium fluorescence, antagonist mode; in the data active = inhibition above about 22%;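 note: CHO-Ga16 host cells stimulated with ATP at an EC80 level; 0% = agonist EC80 plus vehicle and 100% = vehicle without agonist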
TAAR1 antag conf: human TAAR1 antagonism, confirmed | shares compounds with TAAR1 antag | TAAR1-expressing cells, fluorescence antagonist read-out | AID 651785 | 2,400 tested, 40% active | inhibition, % at 3 µM; in the data active = inhibition above about 49%;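 note: CHO-Ga16 host cells challenged with agonist PEA near its EC80; 0% = agonist at EC80 plus vehicle and 100% = vehicle with no agonist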
Ga16 ag counter: nonselective Ga16 agonism, counter-screen | AID 651953 | shares compounds with TAAR1 antag | 2,400 tested, 18% active | Ga16-expressing cells, calcium fluorescence, agonist counterscreen | activation, % at 3 µM; in the data active = activation above about 12%;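 note: 0% = vehicle wells and 100% = saturating stimulus response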
TAAR1 ag counter: TAAR1 agonism, antagonist counter-screen; hTAAR1 cell line, fluorescence activation, agonist mode; shares compounds with TAAR1 antag; AID 651955; 2,400 tested, 2% active; activation, % at 3 µM; in the data active = activation above about 37%;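 note: CHO cells stably expressing TAAR1 with calcium dye readout; 0% = DMSO vehicle and 100% = full agonist response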
An asterisk follows results filed as active; x = no result given; ! = not confirmed by another sample.

SMILES	M4 ag	CHRM4 antagonist	M4 PAM	TAAR1 antag	TAAR1 agonist	TAAR1 nonsel count	TAAR1 antag conf	Ga16 ag counter	TAAR1 ag counter
O=C1N[C@@H](Cc2ccccc2)COC(=O)[C@@H](Cc2ccc(F)cc2)CC/C=C/C[C@H]1CC(=O)N(CCO)Cc1ccccc1	26	16	-13	66*	30	31*	44	11	15
CC(C)(C)OC(=O)NCCCC[C@H](NC(=O)c1nc[nH]c1C(=O)N1CCN(c2ccccc2)CC1)C(=O)OC(C)(C)C	7	8	-9	33	15	x	x	x	x
COC(=O)Cc1nnn2c1[C@H](C)[C@@H](OC)c1ccccc1-2	x	x	x	-9	2	x	x	x	x
Cc1ccccc1NC(=O)c1cccc(N2C(=O)C3C4CC(C(Br)C4Br)C3C2=O)c1 (stereo unspecified)	17	-5	-9	73*	41*	x	x	x	x
CC(C)CC1O[C@@H](C)[C@@H]2CN3CCc4c([nH]c5ccccc45)[C@@H]3C[C@@H]2N1C (stereo partly specified)	x	x	x	-22	2	x	x	x	x
O=[N+]([O-])c1ccccc1N(S(=O)(=O)c1ccccc1)S(=O)(=O)c1ccccc1	4	10	1	72*	3	24*	50*	3	3
CC(C)(C)c1ccc(C#C[C@@H]2C=C[C@H](O)[C@@H](COC(=O)Nc3ccccc3)O2)cc1	x	x	x	51*	14	26*	29	4	14
O=C(Nc1nc(-c2ccc(S(=O)(=O)N3CCOCC3)cc2)cs1)c1ccccc1	16	7	-7	59*!	13	28*	50*	11	6
CCOC(=O)c1cc(-c2ccccc2)n(CCC(=O)O)c1C	0	10	-1	2	9	x	x	x	x
C=CCNC(=S)N(C)[C@H]1C[C@H]2c3cc(-c4ccccc4C)ccc3CCN2C[C@H]1[C@H](C)O	x	x	x	-27	2	x	x	x	x
CCc1nc2ccc(C(=O)NCCOc3ccc(OC)cc3)cn2c1N(C)Cc1cccs1	10	-2	-6	62*	0	29*	33	5	1
NCCc1nnc(SCc2ccc(F)cc2)o1	0	-2	1	-1	7	x	x	x	x
Cc1cc(Oc2cccnc2)ccc1NC(=O)Cc1c[nH]c2ccccc12	x	x	x	7	1	x	x	x	x
c1ccc(-c2ccccc2C2Cc3nnccc3CN2)cc1 (stereo unspecified)	x	x	x	-31	2	x	x	x	x
COc1cccc2cc(-c3cc(=O)oc4ccc(OCC(C)=O)cc34)oc12	11	-4	-10	57*	3	25*	45	5	5
CSc1ccc(CCNC(=O)c2ccc(CS(=O)Cc3ccc(Cl)cc3)o2)cc1 (stereo unspecified)	22	-1	-9	53*	9	32*	43	11	8
CCCC(=O)Nc1ccc(Cl)c(NC(=S)NC(=O)C(C)C)c1	3	2	-2	-6	4	x	x	x	x
CSc1sccc1/C=C(/C#N)C(=O)c1ccco1	1	6	-4	50*	3	33*	57*	7	10
O=C(/C=C/c1cccc(F)c1)OCC(=O)N1CCc2ccccc21	0	3	1	49*	20	x	x	x	x
CC(C)(C)C(=O)Nc1ccc(Sc2ccc([N+](=O)[O-])cc2)cc1	13	21	-15	91*	6	49*	60*	8	2
O=C(NCc1ccccc1)[C@@H]1CCCN1C(=O)[C@H]1CCCN1C(=O)c1ccc(OC(F)(F)F)cc1	x	x	x	-11	-1	x	x	x	x
C=CCN1C(=O)c2n[nH]c(C)c2C1c1ccc(C)cc1 (stereo unspecified)	x	x	x	-1	0	x	x	x	x
CCOC(=O)Cc1csc(NC(=O)c2ccc(N3CCOCC3)cc2[N+](=O)[O-])n1	22	-12	5	55*	20	38*	53*	11	12
Cc1[nH]c2ccccc2c1CC(=O)Nc1ccc(Nc2ccncc2)cc1	x	x	x	-16	3	x	x	x	x
COc1ccc(C(O)c2ncc(-c3ccccc3Cl)[nH]2)cc1F (stereo unspecified)	5	-11	1	-14	12	x	x	x	x
SMILES	M4 ag	CHRM4 antagonist	M4 PAM	TAAR1 antag	TAAR1 agonist	TAAR1 nonsel count	TAAR1 antag conf	Ga16 ag counter	TAAR1 ag counter
Cc1cn([C@H](C(=O)NCCCCCCCCCCC(=O)N2CCN(C(=O)OC(C)(C)C)CC2)[C@@H](C)O)nn1	15	-1	-11	63*	21	24*	34	11	9
COc1ccc(C2=NS(=O)(=O)N(C)C(C(=O)N3CCc4ccccc4C3)=C2)cc1OC	25	-6	-12	68*	24	40*	50*	11	51*
Cc1ccc(C(=O)Nc2ncc(Cc3ccccc3)s2)o1	1	-10	14	-1	1	x	x	x	x
COc1ccc(NC(=O)/C(=C\c2ccc(OS(=O)(=O)c3ccc(C)cc3)cc2)NC(=O)c2ccccc2)cc1	4	24	-3	23	-1	x	x	x	x
CCOC(=O)Cc1csc(NC(=S)NC(=O)c2ccc([N+](=O)[O-])cc2)n1	2	-3	3	-2	8	x	x	x	x
C[C@@H]1CN([C@H](C)CO)C(=O)CCCn2cc(nn2)CO[C@H]1CN(C)C(=O)Oc1ccccc1	x	x	x	-13	4	x	x	x	x
COc1ccccc1-c1cc(C(=O)N2CCN(S(=O)(=O)c3ccc(C)cc3)CC2)[nH]n1	5	-9	2	74*	11	31*	44	9	7
CCOc1ccc(NC(=O)CN(C)C(=O)c2cc(-c3ccncc3)nc3ccccc23)cc1OCC	18	7	-8	67*	8	30*	43	7	7
COc1ccc(NC(=O)CNC(=O)C23CC4CC(CC(C4)C2)C3)c(OC)c1	0	10	1	-12	2	x	x	x	x
